Test results as given in the array DNA melting data of Ke et al. (doi:10.1101/2024.01.08.574731).

How the values were obtained:
[1] = melting temperature; fluorescence melt of hairpins on a sequencing array, two-state fit, raised by 9.35 °C to match UV melts; conditions: sodium 0.088 M
Outline: (§1)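 Melting temperature and folding enthalpy were obtained by bootstrapped two-state fitting. Fits used Cy3 fluorescence of library hairpins with annealed Cy3 and quencher oligos on a sequenced MiSeq flow cell, imaged in 50 mM Na-HEPES pH 8.0, 25 mM NaCl in 2.5 °C steps up to 60 °C and normalised to pre-quench Cy3 and control constructs. Four replicates were combined by inverse-variance weighting, and fitted temperatures were raised by 9.35 °C to match UV melts.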

[2] = folding enthalpy; higher = less favourable; fluorescence melt of hairpins on a sequencing array, two-state fit; conditions: sodium 0.088 M
Outline: as §1

Sequence	Tm [1]	folding enthalpy [2]
GCTATGCGAAAGCGCAGC (((..((....))..)))	36.8 °C	-18 kcal/mol
GCTATGGCGAAAGCCAGC (((..(((....))))))	42.6 °C	-11.2 kcal/mol
GCTATGGGAAACCATAAC (.(((((....))))).)	28.7 °C	-12.8 kcal/mol
GCTATGGGAAACCGTAGC ((((.((....)).))))	51.9 °C	-44.1 kcal/mol
GCTATGGGAAACTGTAGC ((((..(....)..))))	36 °C	-25.2 kcal/mol
GCTATTGAAAAATAGC ((((((....))))))	49.5 °C	-31.2 kcal/mol
GCTATTGCGAAAGCAAGC (((..(((....))))))	42.2 °C	-10.2 kcal/mol
GCTCAACCGAAAGGTAGC (((..(((....))))))	39.4 °C	-18.4 kcal/mol
GCTCAACGAAAGTTCAGC (((.(((....))).)))	37.6 °C	-23.6 kcal/mol
GCTCAAGGAAACTTGAGC (((((((....)))))))	64.4 °C	-46.3 kcal/mol
GCTCAAGGAAACTTGGGC ((.((((....)))).))	50 °C	-37.4 kcal/mol
GCTCACCGAAAGGTCAGC (((.(((....))).)))	44.2 °C	-26.3 kcal/mol
GCTCACCGAAAGGTTAGC (((.(((....))).)))	49.9 °C	-31 kcal/mol
GCTCACGAAAGTGAGAGC ((((((....)))..)))	59 °C	-13.7 kcal/mol
GCTCACGAAAGTGCAAGC ((((((....)))..)))	39.4 °C	-17.4 kcal/mol
GCTCACGAAAGTGCCAGC ((((((....)))..)))	33.5 °C	-13.1 kcal/mol
GCTCACGAAAGTGCGAGC ((((((....)))..)))	38.7 °C	-19.8 kcal/mol
GCTCACGAAAGTGGAGC ((((((....))).)))	59 °C	-27.5 kcal/mol
GCTCACGGAAACACGAGC ((((..(....)..))))	34 °C	-25.8 kcal/mol
GCTCACGGAAACGTAAGC (((.(((....))).)))	41.8 °C	-27.3 kcal/mol
GCTCAGCGAAAGCACAGC (((..((....))..)))	39.7 °C	-14.9 kcal/mol
GCTCAGCGAAAGCAGTGC ((.(.((....)).).))	44.4 °C	-13.2 kcal/mol
GCTCAGCGAAAGCCGCGC ((.(.((....)).).))	42 °C	-17.8 kcal/mol

Sequence	Tm [1]	folding enthalpy [2]
GCTCAGCGAAAGCCGGGC ((.(.((....)).).))	45.4 °C	-17.1 kcal/mol
GCTCAGCGAAAGCTAGC (((.(((....))))))	49.4 °C	-20 kcal/mol
GCTCAGCGAAAGCTCAGC (((.(((....))).)))	44.7 °C	-15 kcal/mol
GCTCAGCGAAAGCTCCGC ((..(((....)))..))	22.4 °C	-8.07 kcal/mol
GCTCAGCGAAAGCTGTGC ((.((((....)))).))	64.2 °C	-21.5 kcal/mol
GCTCATCGAAAGATTAGC (((.(((....))).)))	42.8 °C	-34.5 kcal/mol
GCTCCACCGAAAGGTAGC (((..(((....))))))	33.9 °C	-17.2 kcal/mol
GCTCCACGAAAGTGTAGC (((.(((....))).)))	49.2 °C	-28.9 kcal/mol
GCTCCAGGAAACCGGAGC (((((.(....).)))))	54.3 °C	-40.5 kcal/mol
GCTCCAGGAAACTGAAGC (((.(((....))).)))	38.6 °C	-32.5 kcal/mol
GCTCCCCCGAAAGGGAGC (((..(((....))))))	66.1 °C	-29.4 kcal/mol
GCTCCCGAAAGGGAGAGC ((((((....)))..)))	65.8 °C	-11.8 kcal/mol
GCTCCCGAAAGGGCAAGC ((((((....)))..)))	42.2 °C	-15.9 kcal/mol
GCTCCCGAAAGGGTGAGC ((((((....)))..)))	48.8 °C	-16.7 kcal/mol
GCTCCCGGAAACAGGAGC (((((.(....).)))))	49.5 °C	-34.3 kcal/mol
GCTCCCGGAAACGGGGGC ((.((((....)))).))	68.5 °C	-26.7 kcal/mol
GCTCCGCCGAAAGGCAGC (((..(((....))))))	35.1 °C	-9.89 kcal/mol
GCTCCGCGAAAGCAGCGC ((.(.((....)).).))	43.7 °C	-17.1 kcal/mol
GCTCCGCGAAAGCCCAGC (((..((....))..)))	23.2 °C	-5.26 kcal/mol
GCTCCGCGAAAGCCGGGC ((.(.((....)).).))	50 °C	-16.4 kcal/mol
GCTCCGCGAAAGCGAAGC (((.(((....))).)))	56.4 °C	-29 kcal/mol
GCTCCGCGAAAGCGACGC ((..(((....)))..))	42.6 °C	-18.4 kcal/mol
GCTCCGCGAAAGCGCTGC ((..(((....)))..))	37.4 °C	-12.3 kcal/mol

Sequence	Tm [1]	folding enthalpy [2]
GCTCCGTCGAAAGACAGC (((..(((....))))))	32.4 °C	-15 kcal/mol
GCTCCTGGAAACAAGAGC ((((.((....)).))))	34.8 °C	-27.9 kcal/mol
GCTCCTGGAAACAGAAGC (((.(((....))).)))	39.9 °C	-28.5 kcal/mol
GCTCCTGGAAACGGGAGC (((((.(....).)))))	59.5 °C	-41.1 kcal/mol
GCTCGACGAAAGTCCAGC (((.(((....))).)))	44.6 °C	-24.1 kcal/mol
GCTCGCCGAAAGGCAAGC (((.(((....))).)))	54.7 °C	-29.1 kcal/mol
GCTCGCGAAAGCGAAAGC ((((((....)))..)))	54.3 °C	-14.4 kcal/mol
GCTCGCGAAAGCGACAGC ((((((....)))..)))	47.5 °C	-10.7 kcal/mol
GCTCGCGAAAGCGCAAGC ((((((....)))..)))	48.5 °C	-12.4 kcal/mol
GCTCGCGAAAGCGCCAGC ((((((....)))..)))	42.1 °C	-8.57 kcal/mol
GCTCGCGAAAGCGGGAGC ((((((....)))..)))	55.1 °C	-15.7 kcal/mol
GCTCGCGAAAGCGTGAGC ((((((....)))..)))	53.4 °C	-18 kcal/mol
GCTCGCGGAAACACGAGC (((((.(....).)))))	55.2 °C	-44.6 kcal/mol
GCTCGGCGAAAGCCACGC ((..(((....)))..))	43.3 °C	-11.5 kcal/mol
GCTCGGCGAAAGCCCAGC (((.(((....))).)))	44.2 °C	-42.5 kcal/mol
GCTCGGCGAAAGCCGCGC ((.((((....)))).))	65.1 °C	-18.5 kcal/mol
GCTCGGCGAAAGCTAAGC (((..((....))..)))	44.4 °C	-15.8 kcal/mol
GCTCGGGGAAACCCGAAC (.(((((....))))).)	45.9 °C	-12.6 kcal/mol
GCTCGGGGAAACCTGAGC ((((.((....)).))))	59.3 °C	-35.1 kcal/mol
GCTCGTCCGAAAGGAAGC (((..(((....))))))	36.6 °C	-8.41 kcal/mol
GCTCGTCGAAAGACTAGC (((.(((....))).)))	49 °C	-39 kcal/mol
GCTCTACGAAAGTACAGC (((.(((....))).)))	35.5 °C	-21.5 kcal/mol
GCTCTATCGAAAGATAGC (((..(((....))))))	30.2 °C	-13.6 kcal/mol

Sequence	Tm [1]	folding enthalpy [2]
GCTCTCCGAAAGGAAAGC (((.(((....))).)))	46.5 °C	-28.4 kcal/mol
GCTCTCCGAAAGGATAGC (((.(((....))).)))	49.1 °C	-34.7 kcal/mol
GCTCTCGAAAGAGACAGC ((((((....)))..)))	35.9 °C	-17.8 kcal/mol
GCTCTCGAAAGAGCCAGC ((((((....)))..)))	37.5 °C	-11.3 kcal/mol
GCTCTCGAAAGAGTAGC ((((((....))).)))	47.2 °C	-27.8 kcal/mol
GCTCTGCGAAAGCAACGC ((..(((....)))..))	31.8 °C	-9.7 kcal/mol
GCTCTGCGAAAGCACAGC (((.(((....))).)))	38.6 °C	-25.6 kcal/mol
GCTCTGCGAAAGCACGGC ((..(((....)))..))	39.7 °C	-14.6 kcal/mol
GCTCTGCGAAAGCAGTGC ((.((((....)))).))	62 °C	-16.7 kcal/mol
GCTCTGCGAAAGCATCGC ((..(((....)))..))	35.4 °C	-16.3 kcal/mol
GCTCTGCGAAAGCCCAGC (((..((....))..)))	30.5 °C	-9.22 kcal/mol
GCTCTGCGAAAGCCGCGC ((.(.((....)).).))	39.4 °C	-15 kcal/mol
GCTCTGCGAAAGCTGAGC ((((.((....)).))))	68.3 °C	-41.2 kcal/mol
GCTCTGGGAAACTGGAGC ((((..(....)..))))	45.9 °C	-34.1 kcal/mol
GCTCTTACGAAAGTAAGC (((..(((....))))))	34.7 °C	-9.83 kcal/mol
GCTGACCCGAAAGGGAGC (((..(((....))))))	41.8 °C	-14.7 kcal/mol
GCTGACCGAAAGGTGAGC (((.(((....))).)))	55.4 °C	-38.4 kcal/mol
GCTGACGAAAGTCGAAGC ((((((....)))..)))	48.5 °C	-19.1 kcal/mol
GCTGACGGAAACGTCAAC (.(((((....))))).)	43.2 °C	-14.3 kcal/mol
GCTGAGCGAAAGCCAAGC (((..((....))..)))	48.6 °C	-18.8 kcal/mol
GCTGAGCGAAAGCCCTGC ((.(.((....)).).))	42.5 °C	-17.7 kcal/mol
